Published values of several laboratories.
Lines come from different studies, so protocols differ.
DPP4: Dipeptidyl peptidase 4 (DPP4, Homo sapiens, UniProt P27487)
1-deoxy-D-xylulose 5-phosphate reductoisomerase: 1-deoxy-D-xylulose 5-phosphate reductoisomerase (Mycobacterium tuberculosis, UniProt P9WNS1)
pknB: Serine/threonine-protein kinase PknB (pknB, Mycobacterium tuberculosis, UniProt P9WI81)
ENAH: Protein enabled homolog (ENAH, UniProt Q8N8S7)

CC(C)[C@H](N)C(=O)N1CCC[C@H]1C(=O)N[C@H](C(=O)N1CCC[C@H]1C(=O)N[C@@H](CCCCN)C(=O)O)C(C)C  IC50 (DPP4; enzyme activity, inhibitor, absorbance; pH 8): 104 µM
CC(=O)N(O)CCC(c1ccc(-c2cccnc2)cc1)P(=O)(O)O (stereo not shown)  IC50 (1-deoxy-D-xylulose 5-phosphate reductoisomerase; enzyme activity, inhibitor, absorbance; pH 7.5): 0.8 µM
COc1cccc(-c2ccnc(Nc3ccc(N4CCN(C(=O)OC(C)(C)C)CC4)c(C(F)(F)F)c3)n2)c1  Ki (pknB; cell-free assay, inhibitor): > 5.9 µM
CC(=O)N[C@@H](CO)C(=O)N[C@@H](Cc1ccccc1)C(=O)N[C@@H](CCC(=O)O)C(=O)N[C@@H](Cc1ccccc1)C(=O)N1CCC[C@H]1C(=O)N1CCC[C@H]1C(=O)N1CCC[C@H]1C(=O)N1CCC[C@H]1C(=O)N[C@H](C(=O)N[C@@H](CCC(=O)O)C(=O)N[C@@H](CC(=O)O)C(=O)N[C@@H](CCC(=O)O)C(=O)N[C@@H](CC(C)C)C(N)=O)[C@@H](C)O  Kd (ENAH; binding, fluorescence): 13 µM
CC(C)(C)OC(=O)N1CCN(c2ccc(Nc3nccc(-c4ccccc4)n3)cc2C(F)(F)F)CC1  Ki (pknB; cell-free assay, inhibitor): > 5.9 µM
CC(C)C[C@H](NC(=O)[C@@H]1CCCN1C(=O)[C@@H](NC(=O)[C@@H]1CCCN1C(=O)[C@@H](N)C(C)C)C(C)C)C(=O)O  IC50 (DPP4; enzyme activity, inhibitor, absorbance; pH 8): 130 µM
CC(=O)N(O)CCC(c1ccc2c(c1)OCO2)P(=O)(O)O (stereo not shown)  IC50 (1-deoxy-D-xylulose 5-phosphate reductoisomerase; enzyme activity, inhibitor, absorbance; pH 7.5): 1.5 µM
CC(C)[C@H](N)C(=O)N1CCC[C@H]1C(=O)N[C@H](C(=O)N1CCC[C@H]1C(=O)N[C@@H](CO)C(=O)O)C(C)C  IC50 (DPP4; enzyme activity, inhibitor, absorbance; pH 8): 92.9 µM
CC(=O)N(O)CCC(c1cc2ccccc2o1)P(=O)(O)O (stereo not shown)  IC50 (1-deoxy-D-xylulose 5-phosphate reductoisomerase; enzyme activity, inhibitor, absorbance; pH 7.5): 9.6 µM
CC(=O)N[C@@H](Cc1ccccc1Cl)C(=O)N1CCC[C@H]1C(=O)N1CCC[C@H]1C(=O)N1CCC[C@H]1C(=O)N1CCC[C@H]1C(=O)N[C@H](C(=O)N[C@@H](CCC(=O)O)C(=O)N[C@@H](CC(=O)O)C(=O)N[C@@H](CCC(=O)O)C(=O)N[C@@H](C)C(N)=O)[C@@H](C)O  Kd (ENAH; binding, fluorescence): 3.5 µM
